The target of experiment [1] is Dual specificity protein phosphatase 3 (Homo sapiens, UniProt P51452). The experiment in a line: Inhibition of VHR. Put shortly: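 VHR in 25 mM MOPS, 5 mM EDTA, 2 mM DTE, 0.025% NP-40, pre-incubated 10-15 min with inhibitor at 100-3.125 µM (2-fold). Reaction started with 1 mM p-nitrophenyl phosphate. Rate from the A405 slope versus control, in quadruplicate. IC50 was derived by linear extrapolation of velocity against log inhibitor concentration.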

Experiment [2] has as its target T1, Phosphotyrosine-protein phosphatase PTPB (Mycobacterium tuberculosis, UniProt P96830).
T1 sequence (P96830 whole entry): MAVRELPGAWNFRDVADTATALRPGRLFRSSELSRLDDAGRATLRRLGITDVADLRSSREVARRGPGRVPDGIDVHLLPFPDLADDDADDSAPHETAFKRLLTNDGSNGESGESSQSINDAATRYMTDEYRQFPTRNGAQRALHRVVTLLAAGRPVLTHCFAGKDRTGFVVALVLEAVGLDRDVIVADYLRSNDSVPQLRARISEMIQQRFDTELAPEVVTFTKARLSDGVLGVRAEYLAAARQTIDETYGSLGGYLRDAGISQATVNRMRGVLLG
Description: Inhibition of Mycobacterium tuberculosis ptpb. Put shortly:
(§1)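 MptpA or MptpB was expressed in E. coli BL21(DE3) with 1 mM IPTG for 4 h at 25 °C, then purified by Ni-NTA and Superdex 75 gel filtration. Enzyme was pre-incubated 10-15 min with inhibitor (100-3.125 µM, 2-fold) in 25 mM HEPES, 50 mM NaCl, 2.5 mM EDTA, 2 mM DTE, 0.025% NP-40. Reaction used 1 mM p-nitrophenyl phosphate, read as A405 slope, quadruplicate, IC50 from log-concentration extrapolation.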

The target in experiment [3] is T2, M-phase inducer phosphatase 1 (Homo sapiens, UniProt P30304).
T2 sequence (P30304 whole entry): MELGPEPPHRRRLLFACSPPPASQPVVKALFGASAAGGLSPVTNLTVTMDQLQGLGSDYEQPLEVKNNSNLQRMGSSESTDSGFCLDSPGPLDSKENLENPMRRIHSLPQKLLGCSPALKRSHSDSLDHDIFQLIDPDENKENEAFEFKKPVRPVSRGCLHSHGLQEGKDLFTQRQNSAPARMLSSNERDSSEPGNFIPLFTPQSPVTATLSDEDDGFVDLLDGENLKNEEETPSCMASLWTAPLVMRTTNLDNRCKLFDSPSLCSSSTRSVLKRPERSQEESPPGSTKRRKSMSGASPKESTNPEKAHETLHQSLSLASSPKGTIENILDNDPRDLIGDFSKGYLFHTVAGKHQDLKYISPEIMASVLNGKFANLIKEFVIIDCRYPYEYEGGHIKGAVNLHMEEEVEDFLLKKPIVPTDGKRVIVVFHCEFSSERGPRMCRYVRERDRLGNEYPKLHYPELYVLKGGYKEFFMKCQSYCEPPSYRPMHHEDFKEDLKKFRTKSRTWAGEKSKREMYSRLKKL
The experiment in a line: Inhibition of CDC25a. Summed up: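 Recombinant CDC25A, pre-incubated 10-15 min with inhibitor in 50 mM Tris, 50 mM NaCl, 0.1 mM EDTA, 2 mM DTE, 0.025% NP-40. Started with p-nitrophenyl phosphate at 50 mM final. Inhibitor at 100-3.125 µM in 2-fold steps. Rate was taken from the A405 slope versus an uninhibited control, in quadruplicate. IC50 came from linear extrapolation against log concentration.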

The target of experiment [4] is T3, Low molecular weight protein-tyrosine phosphatase A (Mycobacterium tuberculosis, UniProt P9WIA1).
T3 sequence (P9WIA1 whole entry): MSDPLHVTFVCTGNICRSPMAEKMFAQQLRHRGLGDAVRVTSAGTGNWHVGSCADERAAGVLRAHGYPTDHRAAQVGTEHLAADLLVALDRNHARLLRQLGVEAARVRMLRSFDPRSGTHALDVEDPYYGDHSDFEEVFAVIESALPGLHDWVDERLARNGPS
The experiment in a line: Inhibition of Mycobacterium tuberculosis ptpA. Summed up: as §1

For experiment [5], the target named is T4, Tyrosine-protein phosphatase non-receptor type 11 (Homo sapiens, UniProt Q06124).
T4 sequence (Q06124 whole entry): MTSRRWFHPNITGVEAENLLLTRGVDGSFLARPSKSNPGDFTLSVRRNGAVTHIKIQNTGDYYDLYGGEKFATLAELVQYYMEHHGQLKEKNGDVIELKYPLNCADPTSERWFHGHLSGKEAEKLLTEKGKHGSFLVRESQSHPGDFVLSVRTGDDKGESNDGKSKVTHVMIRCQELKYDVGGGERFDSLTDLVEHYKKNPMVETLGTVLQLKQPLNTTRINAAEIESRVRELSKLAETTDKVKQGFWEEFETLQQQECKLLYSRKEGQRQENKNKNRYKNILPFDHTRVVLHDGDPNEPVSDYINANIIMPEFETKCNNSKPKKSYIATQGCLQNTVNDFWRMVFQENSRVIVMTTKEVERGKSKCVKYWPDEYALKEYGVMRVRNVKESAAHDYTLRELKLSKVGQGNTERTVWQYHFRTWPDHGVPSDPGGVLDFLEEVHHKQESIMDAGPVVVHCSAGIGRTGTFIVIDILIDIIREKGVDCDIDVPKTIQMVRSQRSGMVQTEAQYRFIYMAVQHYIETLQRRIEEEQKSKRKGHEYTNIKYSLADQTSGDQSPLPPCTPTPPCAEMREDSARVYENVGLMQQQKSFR
Description: Inhibition of SHP2. Summed up:
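SHP2 pre-incubated 10-15 min with a 2-fold inhibitor series (100-3.125 µM) in buffer with 2 mM DTE and 0.025% NP-40. Reaction used 1 mM p-nitrophenyl phosphate. Enzyme was set to give 1-2 OD405/h. Velocity was taken from the A405 slope, with quadruplicate wells. IC50 came from linear extrapolation against log concentration.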

In experiment [6] the target is T5, Tyrosine-protein phosphatase non-receptor type 1 (Homo sapiens, UniProt P18031).
T5 sequence (P18031 whole entry): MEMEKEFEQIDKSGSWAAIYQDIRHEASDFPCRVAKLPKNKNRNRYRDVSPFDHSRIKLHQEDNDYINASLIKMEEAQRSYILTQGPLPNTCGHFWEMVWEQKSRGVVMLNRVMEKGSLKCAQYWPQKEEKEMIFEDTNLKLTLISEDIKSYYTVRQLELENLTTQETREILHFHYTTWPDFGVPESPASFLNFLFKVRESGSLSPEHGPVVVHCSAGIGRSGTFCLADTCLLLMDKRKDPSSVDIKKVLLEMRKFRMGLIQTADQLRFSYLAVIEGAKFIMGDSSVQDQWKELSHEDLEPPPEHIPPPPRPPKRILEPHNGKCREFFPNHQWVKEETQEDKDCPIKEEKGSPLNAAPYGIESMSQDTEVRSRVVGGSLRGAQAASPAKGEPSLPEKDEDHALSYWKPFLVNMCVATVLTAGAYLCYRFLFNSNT
Description: Inhibition of PTP1b. Summed up: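 PTP1b pre-incubated 10-15 min with inhibitor (2-fold series, 100 down to 3.125 µM) in 25 mM HEPES, 50 mM NaCl, 2.5 mM EDTA, 2 mM DTE, 0.025% NP-40. Reaction started with 1 mM p-nitrophenyl phosphate. Velocity from the A405 slope relative to an inhibitor-free control, quadruplicates. IC50 by linear extrapolation of velocity versus log concentration, with 100 µM as the upper limit.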

Dual specificity protein phosphatase 3, sequence (P51452 whole entry): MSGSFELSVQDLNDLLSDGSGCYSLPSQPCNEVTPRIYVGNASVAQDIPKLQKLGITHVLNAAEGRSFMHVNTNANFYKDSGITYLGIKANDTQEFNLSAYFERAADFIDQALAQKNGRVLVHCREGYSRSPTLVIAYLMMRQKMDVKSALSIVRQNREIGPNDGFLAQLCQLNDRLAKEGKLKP

As to `CC[C@H](C)[C@H](NC(=O)N[C@@H]1CCCCNC(=O)[C@H](Cc2ccccc2)NC(=O)[C@H](Cc2c[nH]c3ccccc23)N(C)C(=O)[C@H](CC(C)C)NC(=O)[C@H](C(C)C)NC1=O)C(=O)O` [BRUNSVICAMIDE A], the IC50 was above 100 µM in experiment [1], 64.2 µM in experiment [2], above 100 µM in experiment [3] and above 100 µM in experiment [4].

For `CC[C@H](C)[C@H](NC(=O)N[C@H]1CCCCNC(=O)[C@H](Cc2ccccc2)NC(=O)[C@H](Cc2c[nH]c3ccccc23)N(C)C(=O)[C@H](CC(C)C)NC(=O)[C@H]([C@@H](C)CC)NC1=O)C(=O)O`, the IC50 in experiment [5] and in experiment [6] was above 100 µM in each case.

As to `CC[C@H](C)[C@H](NC(=O)N[C@@H]1CCCCNC(=O)[C@H](Cc2ccccc2)NC(=O)[C@H](Cc2c[nH]c3ccccc23)N(C)C(=O)[C@H](CC(C)C)NC(=O)[C@H]([C@@H](C)CC)NC1=O)C(=O)O`, the IC50 is above 100 µM in experiment [1], 7.3 µM in experiment [2], above 100 µM in experiment [3] and above 100 µM in experiment [4].

In the case of `CC[C@H](C)[C@H](NC(=O)N[C@H]1CCCCNC(=O)[C@H](Cc2ccccc2)NC(=O)[C@H](Cc2c[nH]c3ccccc23)N(C)C(=O)[C@H](CC(C)C)NC(=O)[C@H](C(C)C)NC1=O)C(=O)O` [BRUNSVICAMIDE A], the IC50 in experiment [5] and in experiment [6] was above 100 µM throughout.
